The structures appear in SMILES notation. Calls of active or inactive are those of the source. The calls are words filed in the database; no cut-off is given here.

Data set [1] has as its target Cholinesterase (Equus caballus) (UniProt P81908). In words: Time dependent inhibition of equine BChE.
The target in another data set is Cholinesterase (Equus caballus, UniProt P81908). Kind of data set: Inhibition of equine BChE using butyrylthiocholine as substrate measured after 15 sec by Ellman's method. Put shortly:
(§1)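 Ellman assay scaled to 120 μL reactions, with no enzyme–inhibitor pre-incubation. Activity read after 15 s of enzyme exposure. Inhibitor stocks were made in methanol and diluted into buffer; some values were determined in 2% DMSO. IC50 values are reported as mean with standard deviation.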
In general terms: DTNB colorimetry detects thiols as they appear.

In data set [2] the target is T1, Acetylcholinesterase (Electrophorus electricus, UniProt O42275). Kind of data set: Inhibition of electric eel AChE using acetylthiocholine as substrate measured after 15 sec by Ellman's method. In short, it runs like this:
as §1

Data set [3] can be described thus: Selectivity index, ratio of IC50 for electric eel AChE using acetylthiocholine as substrate measured after 15 sec by Ellman's method to IC50 for equine BChE using butyrylthiocholine as substrate measured after 15 sec by Ellman's method.
In data set [4] the target is Cholinesterase (Equus caballus) (UniProt P81908). In words: Binding affinity to equine BChE assessed as observed rate constant.
Data set [5] concerns the target T1, Acetylcholinesterase. In words: Time dependent inhibition of electric eel AChE.
In data set [6] the target is Cholinesterase (Equus caballus) (UniProt P81908). In words: Inhibition of equine BChE at 34 uM using butyrylthiocholine as substrate measured after 15 sec by Ellman's method relative to control. In short, it runs like this: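 Single-concentration Ellman screen (120 μL scale) at 34 μM inhibitor with 2% MeOH (v/v) vehicle. Activity read after 15 s of enzyme exposure, in triplicate, reported as mean. Expressed relative to a vehicle-only control reaction.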

Cholinesterase (Equus caballus), sequence (P81908 whole entry): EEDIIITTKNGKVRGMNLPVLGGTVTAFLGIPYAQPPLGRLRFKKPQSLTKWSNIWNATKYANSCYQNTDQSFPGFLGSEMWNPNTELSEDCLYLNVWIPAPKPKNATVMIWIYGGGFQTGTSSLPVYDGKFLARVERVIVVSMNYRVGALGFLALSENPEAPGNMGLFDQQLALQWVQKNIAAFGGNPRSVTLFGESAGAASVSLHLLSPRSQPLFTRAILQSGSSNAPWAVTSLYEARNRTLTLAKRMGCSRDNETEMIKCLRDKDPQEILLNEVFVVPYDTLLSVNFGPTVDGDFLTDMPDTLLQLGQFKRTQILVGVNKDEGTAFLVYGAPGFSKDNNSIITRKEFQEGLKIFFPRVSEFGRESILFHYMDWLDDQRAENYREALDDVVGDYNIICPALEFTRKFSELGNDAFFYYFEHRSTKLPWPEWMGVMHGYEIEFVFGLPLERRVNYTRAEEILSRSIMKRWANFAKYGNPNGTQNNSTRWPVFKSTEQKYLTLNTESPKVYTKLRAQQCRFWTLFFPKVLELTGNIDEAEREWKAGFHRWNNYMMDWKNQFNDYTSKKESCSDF
Cholinesterase, sequence (P81908 whole entry): as above
T1 sequence (O42275 whole entry): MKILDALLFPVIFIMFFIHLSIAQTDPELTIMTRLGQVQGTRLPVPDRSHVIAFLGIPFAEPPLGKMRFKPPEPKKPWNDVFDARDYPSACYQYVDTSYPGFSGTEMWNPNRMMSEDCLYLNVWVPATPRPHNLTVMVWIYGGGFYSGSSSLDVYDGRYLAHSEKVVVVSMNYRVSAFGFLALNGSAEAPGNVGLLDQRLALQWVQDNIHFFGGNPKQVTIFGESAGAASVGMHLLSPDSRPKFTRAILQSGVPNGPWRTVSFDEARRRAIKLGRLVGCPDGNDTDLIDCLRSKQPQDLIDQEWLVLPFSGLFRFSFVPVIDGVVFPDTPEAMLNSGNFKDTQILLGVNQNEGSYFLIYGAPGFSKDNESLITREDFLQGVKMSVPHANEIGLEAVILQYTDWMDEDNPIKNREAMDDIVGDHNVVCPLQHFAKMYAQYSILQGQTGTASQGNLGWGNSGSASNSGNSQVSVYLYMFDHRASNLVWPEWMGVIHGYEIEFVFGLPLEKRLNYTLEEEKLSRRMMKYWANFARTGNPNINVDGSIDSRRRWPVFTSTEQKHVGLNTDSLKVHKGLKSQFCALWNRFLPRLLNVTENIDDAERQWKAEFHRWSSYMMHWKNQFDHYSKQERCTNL

For the compound `CCOP(=O)(OCC)Oc1ccc(Cc2cc3ccccc3oc2=O)cc1`, in data set [1], the inhibition – broadly, the relative decrease from the control value, in per cent – is “Active”. Further, the IC50 against Cholinesterase and against Acetylcholinesterase [2] was 30.2 µM throughout. Besides, the Ratio IC50 in data set [3] was determined as 3.
Take `CCOP(=S)(OCC)Oc1c(C(CC(C)=O)c2ccccc2)c(=O)oc2ccccc12` (racemic): on Cholinesterase, the IC50 (usually the point on the concentration scale where inhibition reaches its midpoint) was greater than 100 µM. The K in data set [4] was determined as 8400 M⁻¹ s⁻¹.
Consider `CCS(=O)(=O)Oc1cccc2ccccc12`, for which, at Cholinesterase, the IC50 came to 71.5 µM.
As to `CCOP(=O)(OCC)Oc1c(C(CC(C)=O)c2ccccc2)c(=O)oc2ccccc12` (racemic), in data set [1], the TDI entry is “Active”. Besides, on Cholinesterase, half-maximal inhibition (IC50) required 11.2 µM. Moreover, at Acetylcholinesterase [5], the TDI result was “Not Active”. In data set [4], the K was 142000 M⁻¹ s⁻¹.
Compound `O=c1oc2cccc(O)c2cc1Cc1ccc(O)cc1` came in with an IC50 against Cholinesterase of 32 µM. This counts as double-digit micromolar.
Same read-out and setting: the result for `O=c1oc2ccccc2cc1Cc1ccc(O)cc1` reads 51.2 µM.
On the same count and under the same terms, as for `O=c1oc2cccc(O)c2cc1Cc1ccccc1`, the figure is greater than 700 µM; as for `CCOP(=S)(OCC)Oc1ccc(Cc2cc3ccccc3oc2=O)cc1`, 53 µM.
In the case of `CCOP(=O)(OCC)Oc1cccc2oc(=O)c(Cc3ccccc3)cc12`, on Cholinesterase, inhibition was half-maximal at 0.363 µM (IC50).
Turning to `CC(=O)CC(c1ccccc1)c1c(O)c2ccccc2oc1=O` (stereo unspecified), the inhibition in data set [6] was 10%.
As to `CCOP(=O)(OCC)Oc1cccc2ccccc12`, on Cholinesterase, the IC50 was found to be 54 µM.
Regarding `CCCCOP(=O)(OCCCC)Oc1c(C(CC(C)=O)c2ccccc2)c(=O)oc2ccccc12` (racemic), in data set [1], the TDI result is “Active”. Moreover, at Cholinesterase, it took 1.52 µM to reach half-maximal inhibition (IC50). On Acetylcholinesterase [5], the TDI entry is “Not Active”.
